Data from ChEMBL document CHEMBL1139290, “Design, synthesis, and pharmacological and pharmacokinetic evaluation of 3-phenyl-5-pyridyl-1,2,4-triazole derivatives as xanthine oxidoreductase inhibitors” (Bioorg Med Chem Lett, 2009).

Columns and labels:
Rattus norvegicus [1] = assay: Reduction of uric acid level in rat serum at 0.3 mg/kg, po after 6 hrs by phosphotungstic acid method; assay type: functional; parameters: scale not given: the % may be the effect or the level left
Summary of the method: (§1)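 Rats dosed orally. Blood drawn from the orbital sinus 6 h post-dose, clotted 1 h at room temperature and centrifuged. Serum uric acid measured by the phosphotungstic acid method.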

[2] = Half life in rat at 3 mg/kg, po; assay type: ADME, organism-based; parameters: dose 3 mg/kg, route oral; details: in vivo
Summary of the method: (§2)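 Compounds given orally to rats; blood taken from the jugular vein at set times and centrifuged to plasma. Plasma aliquots were mixed with acetonitrile containing an internal standard, then centrifuged.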

[3] = target: Xanthine dehydrogenase/oxidase (Bos taurus, UniProt P80457); assay: Inhibition of bovine milk xanthine oxidoreductase
Summary of the method: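 Bovine milk XO (2 mU/mL) with 15 µM xanthine in 50 mM phosphate buffer, pH 7.4, at 25 °C, with or without compound. Uric acid formation read as absorbance rise at 292 nm. Initial rate taken from 0 to 2.5 min and used for IC50.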

CYP3A4 = CYP3A4 (Homo sapiens, UniProt P08684); assay: Inhibition of human CYP3A4 at 10 uM; assay type: ADME
[4] = Cmax in rat at 3 mg/kg, po; assay type: ADME, organism-based; parameters: dose 3 mg/kg, route oral; details: in vivo; summary of the method: as §2
[5] = Cmax in rat at 1 mg/kg, po; assay type: ADME, organism-based; parameters: dose 1 mg/kg, route oral; details: in vivo; summary of the method: as §2
Rattus norvegicus [6] = assay: Reduction of uric acid level in rat serum at 1 mg/kg, po after 6 hrs by phosphotungstic acid method; assay type: functional; parameters: scale not given: the % may be the effect or the level left; summary of the method: as §1
Cytochrome P450 2C9 = Cytochrome P450 2C9 (Homo sapiens, UniProt P11712); assay: Inhibition of human CYP2C9; assay type: ADME
Cytochrome P450 2C19 = Cytochrome P450 2C19 (Homo sapiens, UniProt P33261); assay: Inhibition of human CYP2C19; assay type: ADME
Cytochrome P450 2D6 = Cytochrome P450 2D6 (Homo sapiens, UniProt P10635); assay: Inhibition of human CYP2D6; assay type: ADME
Cytochrome P450 1A2 = target: T1, Cytochrome P450 1A2 (Homo sapiens, UniProt P05177); assay: Inhibition of human CYP1A2; assay type: ADME
T1 sequence (P05177 whole entry): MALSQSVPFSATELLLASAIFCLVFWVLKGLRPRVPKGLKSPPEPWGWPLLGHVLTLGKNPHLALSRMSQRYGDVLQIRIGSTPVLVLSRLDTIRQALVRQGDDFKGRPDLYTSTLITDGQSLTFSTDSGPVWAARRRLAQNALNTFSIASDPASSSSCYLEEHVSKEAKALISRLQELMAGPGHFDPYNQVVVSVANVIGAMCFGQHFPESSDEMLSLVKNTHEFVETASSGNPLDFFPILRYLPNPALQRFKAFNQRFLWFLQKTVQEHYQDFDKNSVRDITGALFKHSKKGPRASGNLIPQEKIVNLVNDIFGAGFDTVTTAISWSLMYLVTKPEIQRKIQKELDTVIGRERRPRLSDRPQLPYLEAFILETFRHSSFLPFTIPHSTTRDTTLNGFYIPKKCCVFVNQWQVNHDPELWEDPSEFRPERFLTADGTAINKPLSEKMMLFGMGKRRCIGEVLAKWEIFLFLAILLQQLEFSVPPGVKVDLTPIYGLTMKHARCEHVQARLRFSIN

Chain of CYP3A4 (P08684 whole entry): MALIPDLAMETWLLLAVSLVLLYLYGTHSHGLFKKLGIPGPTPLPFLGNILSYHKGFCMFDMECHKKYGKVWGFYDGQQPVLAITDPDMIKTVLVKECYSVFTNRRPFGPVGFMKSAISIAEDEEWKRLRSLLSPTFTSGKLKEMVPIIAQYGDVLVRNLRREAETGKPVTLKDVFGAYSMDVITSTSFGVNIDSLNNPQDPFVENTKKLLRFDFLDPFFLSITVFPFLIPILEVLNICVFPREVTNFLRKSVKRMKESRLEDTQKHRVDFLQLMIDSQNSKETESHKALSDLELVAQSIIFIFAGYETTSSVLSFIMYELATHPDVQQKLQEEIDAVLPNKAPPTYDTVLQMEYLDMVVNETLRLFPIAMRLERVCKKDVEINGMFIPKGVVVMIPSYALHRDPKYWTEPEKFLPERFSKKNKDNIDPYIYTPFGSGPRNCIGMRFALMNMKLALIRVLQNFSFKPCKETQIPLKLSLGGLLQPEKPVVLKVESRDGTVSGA
Chain of Xanthine dehydrogenase/oxidase (P80457 whole entry): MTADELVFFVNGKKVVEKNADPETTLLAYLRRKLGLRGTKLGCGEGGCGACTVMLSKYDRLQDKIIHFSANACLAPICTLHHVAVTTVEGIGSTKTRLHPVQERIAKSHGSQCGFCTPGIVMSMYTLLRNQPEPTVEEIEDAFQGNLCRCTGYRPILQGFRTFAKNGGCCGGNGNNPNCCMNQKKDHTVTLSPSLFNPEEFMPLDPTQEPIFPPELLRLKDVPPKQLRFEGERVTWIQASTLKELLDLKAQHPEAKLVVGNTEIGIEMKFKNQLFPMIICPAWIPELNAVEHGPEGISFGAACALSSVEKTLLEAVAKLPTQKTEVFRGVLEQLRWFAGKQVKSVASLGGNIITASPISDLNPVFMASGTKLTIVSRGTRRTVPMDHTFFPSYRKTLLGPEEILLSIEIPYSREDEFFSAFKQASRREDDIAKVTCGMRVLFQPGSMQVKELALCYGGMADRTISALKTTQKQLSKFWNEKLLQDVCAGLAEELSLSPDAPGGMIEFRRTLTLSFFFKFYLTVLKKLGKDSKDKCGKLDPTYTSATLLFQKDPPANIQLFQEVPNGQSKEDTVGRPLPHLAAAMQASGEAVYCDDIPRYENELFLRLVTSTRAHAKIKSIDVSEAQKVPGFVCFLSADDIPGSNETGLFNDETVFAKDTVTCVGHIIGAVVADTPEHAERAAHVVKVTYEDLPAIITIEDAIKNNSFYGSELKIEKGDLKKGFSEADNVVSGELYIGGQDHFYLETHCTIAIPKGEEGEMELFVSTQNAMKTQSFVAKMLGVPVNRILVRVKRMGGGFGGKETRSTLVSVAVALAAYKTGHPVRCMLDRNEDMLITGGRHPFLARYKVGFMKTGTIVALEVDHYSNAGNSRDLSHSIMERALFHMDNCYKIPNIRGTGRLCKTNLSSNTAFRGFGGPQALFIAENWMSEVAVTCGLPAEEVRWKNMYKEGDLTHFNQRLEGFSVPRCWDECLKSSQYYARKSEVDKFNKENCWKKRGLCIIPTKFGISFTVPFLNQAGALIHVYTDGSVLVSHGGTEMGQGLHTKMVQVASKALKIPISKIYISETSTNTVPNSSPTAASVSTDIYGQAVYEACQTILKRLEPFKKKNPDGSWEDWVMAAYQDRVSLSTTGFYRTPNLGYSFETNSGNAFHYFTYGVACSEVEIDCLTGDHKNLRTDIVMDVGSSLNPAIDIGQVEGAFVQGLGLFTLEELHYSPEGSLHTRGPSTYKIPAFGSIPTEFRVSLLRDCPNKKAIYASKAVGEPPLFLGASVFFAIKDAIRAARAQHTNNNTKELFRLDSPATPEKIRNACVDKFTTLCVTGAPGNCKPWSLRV
Chain of Cytochrome P450 2D6 (P10635 whole entry): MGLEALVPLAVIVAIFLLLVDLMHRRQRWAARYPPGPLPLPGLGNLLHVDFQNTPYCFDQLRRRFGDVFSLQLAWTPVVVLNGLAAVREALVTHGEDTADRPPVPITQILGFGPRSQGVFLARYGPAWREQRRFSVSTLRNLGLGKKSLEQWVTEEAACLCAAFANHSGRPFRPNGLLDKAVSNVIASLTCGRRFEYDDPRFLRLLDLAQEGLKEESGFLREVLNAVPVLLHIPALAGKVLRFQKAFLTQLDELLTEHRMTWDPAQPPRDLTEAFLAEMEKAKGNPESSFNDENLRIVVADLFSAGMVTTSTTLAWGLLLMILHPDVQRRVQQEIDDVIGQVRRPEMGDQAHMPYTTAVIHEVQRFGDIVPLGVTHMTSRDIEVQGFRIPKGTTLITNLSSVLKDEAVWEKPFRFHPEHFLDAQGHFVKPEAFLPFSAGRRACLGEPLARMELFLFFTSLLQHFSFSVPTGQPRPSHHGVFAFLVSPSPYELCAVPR
Chain of Cytochrome P450 2C9 (P11712 whole entry): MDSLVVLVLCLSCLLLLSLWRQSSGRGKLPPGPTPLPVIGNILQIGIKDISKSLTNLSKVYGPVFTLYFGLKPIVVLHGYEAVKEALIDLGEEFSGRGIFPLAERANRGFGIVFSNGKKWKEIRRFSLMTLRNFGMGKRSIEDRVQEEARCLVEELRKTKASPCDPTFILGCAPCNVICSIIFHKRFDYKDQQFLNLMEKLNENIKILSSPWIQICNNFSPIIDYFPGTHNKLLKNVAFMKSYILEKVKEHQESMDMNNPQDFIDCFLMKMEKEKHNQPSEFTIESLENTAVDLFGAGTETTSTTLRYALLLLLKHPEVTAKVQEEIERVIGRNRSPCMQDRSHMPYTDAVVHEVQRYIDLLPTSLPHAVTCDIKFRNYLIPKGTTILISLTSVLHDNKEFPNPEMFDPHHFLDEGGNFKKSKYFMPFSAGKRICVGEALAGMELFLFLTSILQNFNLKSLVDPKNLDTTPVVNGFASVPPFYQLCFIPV
Chain of Cytochrome P450 2C19 (P33261 whole entry): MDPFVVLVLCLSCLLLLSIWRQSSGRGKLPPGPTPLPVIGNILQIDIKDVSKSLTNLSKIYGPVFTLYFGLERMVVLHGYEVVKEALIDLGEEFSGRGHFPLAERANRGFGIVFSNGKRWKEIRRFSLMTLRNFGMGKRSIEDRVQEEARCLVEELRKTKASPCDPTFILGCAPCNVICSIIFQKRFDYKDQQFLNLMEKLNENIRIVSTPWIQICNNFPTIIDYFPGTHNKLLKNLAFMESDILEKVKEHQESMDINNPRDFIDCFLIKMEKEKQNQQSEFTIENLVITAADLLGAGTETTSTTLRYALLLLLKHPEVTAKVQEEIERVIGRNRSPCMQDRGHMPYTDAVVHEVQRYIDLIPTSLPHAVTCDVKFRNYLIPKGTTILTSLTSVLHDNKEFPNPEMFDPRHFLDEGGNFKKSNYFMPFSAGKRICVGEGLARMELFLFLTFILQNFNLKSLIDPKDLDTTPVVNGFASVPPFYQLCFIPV

Compound | IC50 [3] [nM] | inhibition at 10 µM (CYP3A4) [%] | Activity (Rattus norvegicus [1]) [%] | other results
Cc1cc(-c2nc(-c3ccc(OCC(C)C)c(C#N)c3)n[nH]2)ccn1 | 17 | 16.8 | 46 | half-life [2]: 22.2 min; Cmax [4]: 16.7 ng/mL; Cmax [5]: 4.5 ng/mL
CCOC(=O)c1cc(-c2nc(-c3ccnc(C)c3)n[nH]2)ccc1OCC(C)C | 20 | – | 42.4 | –
CC(C)COc1ccc(NC(=O)C(=O)O)cc1Cl | 7300 | – | – | –
Cc1cc(-c2n[nH]c(-c3ccc(OCCOCCOCCCl)c(C#N)c3)n2)ccn1 | 21 | – | 40.7 | half-life [2]: 31.2 min; Cmax [4]: 684 ng/mL
Cc1cc(-c2nnc(-c3ccc(OCC(=O)O)c(C#N)c3)[nH]2)ccn1 | 110 | – | – | –
CC(C)COc1ccc(-c2n[nH]c(-c3ccncc3)n2)cc1[N+](=O)[O-] | 3.7 | 80.9 | 33.7 | Activity (Cytochrome P450 2C9): Active; Activity (Cytochrome P450 2C19): Active; Activity (Cytochrome P450 2D6): Active; Cmax [5]: 13.8 ng/mL; Activity (Cytochrome P450 1A2): Active
Cc1cc(-c2nc(-c3ccc(OCC(C)C)c([N+](=O)[O-])c3)n[nH]2)ccn1 | 10 | 7.7 | 39.1 | Cmax [5]: 7.8 ng/mL
Cc1cc(-c2n[nH]c(-c3ccc(O)c(C#N)c3)n2)ccn1 | 43 | – | -8.2 | –
Cc1cc(-c2nnc(-c3ccc(OCC(C)C)c([N+](=O)[O-])c3)[nH]2)cc(Cl)n1 | > 10000 | 10.9 | – | –
COCCOc1ccc(-c2nc(-c3ccnc(C)c3)n[nH]2)cc1C#N | 64 | – | 36.5 | –

Continued, in another order:

IC50 [3] [nM] | inhibition at 10 µM (CYP3A4) [%] | Compound | Activity (Rattus norvegicus [1]) [%] | other results
31 | -6.7 | COCCOCCOc1ccc(-c2nc(-c3ccnc(C)c3)n[nH]2)cc1C#N | 52 | half-life [2]: 58.2 min; Cmax [4]: 712 ng/mL
24 | – | COCOc1ccc(-c2nc(-c3ccnc(C)c3)n[nH]2)cc1C#N | 27 | –
> 10000 | – | Cc1cc(-c2nnc(-c3ccc(OCC(C)C)c(C(=O)O)c3)[nH]2)ccn1 | – | –
15 | – | CC(C)COc1ccc(NC(=O)Nc2ccncc2)cc1[N+](=O)[O-] | -3.2 | –
> 10000 | – | CC(C)COc1ccc(-c2nc(-c3ccccn3)n[nH]2)cc1[N+](=O)[O-] | – | –
26 | – | CCCCOCCOCCOc1ccc(-c2nc(-c3ccnc(C)c3)n[nH]2)cc1C#N | 10.1 | –
40 | – | Cc1cc(-c2n[nH]c(-c3ccc(OCCO)c(C#N)c3)n2)ccn1 | 10.9 | –
– | 7.1 | CC(C)COc1ccc(-c2nc(-c3ccnc(Cl)c3)n[nH]2)cc1[N+](=O)[O-] | – | Activity (Rattus norvegicus [6]): 40.6%
> 10000 | 6.4 | COc1cc(-c2n[nH]c(-c3ccc(OCC(C)C)c([N+](=O)[O-])c3)n2)ccn1 | – | –
60 | – | Cc1cc(-c2n[nH]c(-c3ccc(OCC4COC(C)(C)O4)c(C#N)c3)n2)ccn1 (stereo not given) | 27.9 | –
5900 | 18.2 | CC(C)COc1ccc(-c2nc(-c3cccnc3)n[nH]2)cc1[N+](=O)[O-] | – | –
24 | 16.5 | COCCOCOc1ccc(-c2nc(-c3ccnc(C)c3)n[nH]2)cc1C#N | 40 | half-life [2]: 27 min; Cmax [4]: 360 ng/mL
